Measurements taken from ChEMBL document CHEMBL4837219, “Chemical modification of NSC12 leads to a specific FGF-trap with antitumor activity in multiple myeloma” (Eur J Med Chem, 2021).
The source made the active and inactive calls. No cut-off for these calls is given here.

Columns and labels:
[1] = system: KMS-11; experiment: Trapping activity at FGF in human KMS-11 cells assessed as inhibition of FGFR3 phosphorylation at 6 uM measured after 6 hrs by western blot analysis; format: cell-based
In short: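 KMS-11 cells treated for 6 h with compound at 6.0 µM, then lysed in NP-40 buffer containing orthovanadate and protease inhibitors. Phospho-FGFR3 detected by western blot with anti-phospho-Y724 antibody, using β-actin or α-tubulin as loading control. Result expressed as % inhibition of FGFR3 phosphorylation by densitometry.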

[2] = system: KMS-11; experiment: Antiproliferative activity against human KMS-11 cells assessed as reduction in cell viability incubated for 48 hrs by propidium iodide staining-based flow cytometric analysis; format: functional; conditions: KMS-11, 48 h
In short: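 KMS-11 cells (maintained in RPMI1640 with 10% heat-inactivated FBS and 2.0 mM glutamine) exposed to increasing concentrations of compound for 48 h. Viable PI-negative cells counted by flow cytometry using the analyzer's absolute counting function. IC50 is the concentration giving 50% inhibition of proliferation, taken as the mean of at least 2 experiments run in triplicate.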

[3] = molecular target: Fibroblast growth factor 2 (Homo sapiens, UniProt P09038); experiment: Binding affinity to FGF2 (unknown origin) by sensor chip immobilization based surface plasmon resonance analysis
Fibroblast growth factor 2, sequence (P09038 143-288 limits assumed): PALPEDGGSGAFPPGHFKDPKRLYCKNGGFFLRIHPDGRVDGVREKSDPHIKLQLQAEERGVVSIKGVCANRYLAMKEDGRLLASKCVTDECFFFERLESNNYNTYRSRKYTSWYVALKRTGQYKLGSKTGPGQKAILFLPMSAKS

[4] = system: OPM-2; experiment: Trapping activity at FGF in human OPM-2 cells assessed as inhibition of FGFR3 phosphorylation at 6 uM measured after 6 hrs by westernblot analysis; format: cell-based
In short: (§1)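 Cells cultured in RPMI1640 with 10% FBS and 2.0 mM glutamine, then treated 6 h with 6 µM compound. Washed in cold PBS and lysed in NP-40 buffer (20 mM Tris-HCl pH 8, 1 mM orthovanadate, protease inhibitors). Bradford used to normalize protein. Blots probed for phospho-FGFR3 (Y724), with β-actin or α-tubulin as loading control; percent inhibition read by densitometry.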

[5] = system: RPMI-8226; experiment: Trapping activity at FGF in human RPMI-8226 cells assessed as inhibition of FGFR3 phosphorylation at 6 uM measured after 6 hrs by westernblot analysis; format: cell-based; in short: as §1
[6] = system: U-266; experiment: Trapping activity at FGF in human U-266 cells assessed as inhibition of FGFR3 phosphorylation at 6 uM measured after 6 hrs by westernblot analysis; format: cell-based; in short: as §1
[7] = molecular target: T1, Estrogen receptor (Homo sapiens) (UniProt P03372); experiment: Displacement of [3H]estradiol from human full length recombinant ERalpha expressed in baculovirus-infected Sf9 cells at 5 uM incubated for 120 mins by radiometric scintillation counting analysis
T1 sequence (whole entry): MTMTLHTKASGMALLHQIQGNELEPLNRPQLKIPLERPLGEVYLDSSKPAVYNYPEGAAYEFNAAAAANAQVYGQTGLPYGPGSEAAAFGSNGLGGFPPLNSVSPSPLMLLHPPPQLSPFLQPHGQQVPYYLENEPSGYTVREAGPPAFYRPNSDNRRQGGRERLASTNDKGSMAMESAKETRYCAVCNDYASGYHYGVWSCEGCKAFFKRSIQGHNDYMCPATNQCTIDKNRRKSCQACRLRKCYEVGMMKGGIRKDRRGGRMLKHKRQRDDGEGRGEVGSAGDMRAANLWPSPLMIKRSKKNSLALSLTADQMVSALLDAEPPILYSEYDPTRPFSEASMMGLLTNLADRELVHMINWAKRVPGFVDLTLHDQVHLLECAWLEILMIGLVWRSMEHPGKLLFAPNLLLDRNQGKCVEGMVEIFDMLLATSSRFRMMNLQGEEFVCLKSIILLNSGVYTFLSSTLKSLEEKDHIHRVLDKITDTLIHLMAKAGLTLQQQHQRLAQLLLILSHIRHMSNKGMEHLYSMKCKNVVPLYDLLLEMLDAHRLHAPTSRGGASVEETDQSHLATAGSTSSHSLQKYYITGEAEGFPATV
In short: (§2)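 Radioligand competition binding to human ERα or ERβ, run as an outsourced panel assay. Readout is % inhibition of specific [3H]estradiol binding at 5.0 and 50 µM compound. Run in duplicate, and the mean of the duplicates is reported.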

[8] = molecular target: T1, Estrogen receptor (Homo sapiens); experiment: Displacement of [3H]estradiol from human full length recombinant ERalpha expressed in baculovirus-infected Sf9 cells at 50 uM incubated for 120 mins by radiometric scintillation counting analysis; in short: as §2
[9] = molecular target: Estrogen receptor beta (Homo sapiens) (UniProt Q92731); experiment: Displacement of [3H]estradiol from human full length recombinant ERbeta expressed in baculovirus-infected Sf9 cells at 5 uM incubated for 120 mins by radiometric scintillation counting analysis; in short: as §2
Estrogen receptor beta (Homo sapiens), sequence (Q92731 whole entry): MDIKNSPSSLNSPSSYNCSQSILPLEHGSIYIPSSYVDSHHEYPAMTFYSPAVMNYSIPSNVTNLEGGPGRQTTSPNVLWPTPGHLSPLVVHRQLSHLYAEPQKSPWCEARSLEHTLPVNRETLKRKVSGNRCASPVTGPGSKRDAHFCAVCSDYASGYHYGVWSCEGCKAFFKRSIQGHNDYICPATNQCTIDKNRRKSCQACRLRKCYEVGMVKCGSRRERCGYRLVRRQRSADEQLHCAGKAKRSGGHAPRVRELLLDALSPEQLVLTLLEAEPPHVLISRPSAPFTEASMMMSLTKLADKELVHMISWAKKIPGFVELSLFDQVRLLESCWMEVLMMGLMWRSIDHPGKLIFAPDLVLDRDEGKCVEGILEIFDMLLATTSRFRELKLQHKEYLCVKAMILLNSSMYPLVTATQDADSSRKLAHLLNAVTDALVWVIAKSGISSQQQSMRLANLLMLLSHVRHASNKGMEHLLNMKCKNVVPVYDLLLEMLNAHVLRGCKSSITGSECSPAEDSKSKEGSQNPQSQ

[10] = molecular target: Estrogen receptor beta (Homo sapiens) (UniProt Q92731); experiment: Displacement of [3H]estradiol from human full length recombinant ERbeta expressed in baculovirus-infected Sf9 cells at 50 uM incubated for 120 mins by radiometric scintillation counting analysis; in short: as §2
[11] = system: KMS-11; experiment: Antitumor activity against human KMS-11 cells xenografted in NOD-SCID mouse assessed as tumor growth inhibition at 7.5 mg/kg, ip administered every other day measured at day 17 post-tumor implantation by caliper analysis; format: functional, organism-based
In short: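 Female NOD/SCID mice, six to eight weeks old, injected s.c. with 5 × 10^6 KMS-11 cells in PBS. Once tumors were palpable (10 days), mice were randomized and given 7.5 mg/kg i.p. every other day, with DMSO as vehicle control; n = 5 per group. Tumor volume from caliper measurements, V = (D × d²)/2. Tumors excised and weighed at day 17.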

[12] = Total plasma concentration in NOD-SCID mouse at 7.5 mg/kg, ip measured after 90 mins by HPLC/MS/MS analysis; format: ADME, organism-based
In short: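 A single 7.5 mg/kg i.p. dose given to eight-week-old NOD/SCID mice (n = 4). Blood collected at 90 min. Plasma treated with acetonitrile containing internal standard (1:2) to precipitate protein, centrifuged, and the supernatant analyzed by C18 gradient HPLC-MS/MS in ESI-negative MRM mode. Calibration in spiked blank plasma, linear over 1–1000 nM, LOQ 1 nM. Values are mean ± SEM.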

[13] = system: OPM-2; experiment: Antiproliferative activity against human OPM-2 cells assessed as reduction in cell viability incubated for 48 hrs by propidium iodide staining-based flow cytometric analysis; format: functional; conditions: OPM-2, 48 h
In short: (§3)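 Myeloma cells kept at low passage in RPMI1640 with 10% heat-inactivated FBS and 2.0 mM glutamine, Mycoplasma-tested, authenticated. Exposed to increasing concentrations of test compound for 48 h. Viable cells counted as propidium iodide-negative by flow cytometry with absolute counts. IC50 = concentration halving proliferation; mean of at least 2 experiments in triplicate.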

[14] = system: RPMI-8226; experiment: Antiproliferative activity against human RPMI-8226 cells assessed as reduction in cell viability incubated for 48 hrs by propidium iodide staining-based flow cytometric analysis; format: functional; conditions: RPMI-8226, 48 h; in short: as §3
[15] = system: U-266; experiment: Antiproliferative activity against human U-266 cells assessed as reduction in cell viability incubated for 48 hrs by propidium iodide staining-based flow cytometric analysis; format: functional; conditions: U-266, 48 h; in short: as §3
[16] = Drug metabolism in NOD-SCID mouse plasma assessed as (1R)-4,4,4-trifluoro-1-((3S,10R,13S,17S)-3-hydroxy-10,13-dimethyl-2,3,4,7,8,9,10,11,12,13,14,15,16,17-tetradecahydro-1H-cyclopenta[a]phenanthren-17-yl)-3-(trifluoromethyl)butane-1,3-diol formation at 7.5 mg/kg, ip measured after 90 mins by HPLC-MS/MS analysis; format: ADME, organism-based; conditions: in vivo, 1.5 h

SMILES	inhibition [1]	IC50 [2]	Kd [3]	Activity [4]	Activity [5]	Activity [6]	inhibition [7]	inhibition [8]	inhibition [9]	inhibition [10]	Activity [11]	concentration at 1.5 h [12]	IC50 [13]	IC50 [14]	IC50 [15]	Drug metabolism [16]
C[C@]12CCC(=O)C[C@@H]1CC[C@@H]1[C@@H]2CC[C@]2(C)[C@@H]([C@H](O)CC(O)(C(F)(F)F)C(F)(F)F)CC[C@@H]12	99%	2.4 µM	30.5 µM	Active	Active	Active	0%	0%	4.3%	17.6%	Active	525 nM	6.6 µM	6.6 µM	5.4 µM	–
C[C@]12CC[C@H]3[C@@H](CC=C4C[C@@H](OC(=O)CN)CC[C@@]43C)[C@@H]1CC[C@@H]2[C@H](O)CC(O)(C(F)(F)F)C(F)(F)F	100%	2.3 µM	30 µM	Active	Active	Active	7.4%	50%	21.4%	71.3%	inactive	7.5 nM	7.3 µM	7.3 µM	6.9 µM	Metabolite_Detected
C[C@]12CC[C@H]3[C@@H](CC=C4C[C@@H](O)CC[C@@]43C)[C@@H]1CC[C@@H]2[C@H](O)CC(O)(C(F)(F)F)C(F)(F)F	inactive	–	–	–	–	–	–	–	–	–	–	93.1 nM	–	–	–	–
C[C@]12CC[C@H](O)C[C@@H]1CC[C@@H]1[C@@H]2CC[C@]2(C)[C@@H]([C@@H](O)CC(O)(C(F)(F)F)C(F)(F)F)CC[C@@H]12	89%	2.9 µM	–	–	–	–	–	–	–	–	–	–	–	–	–	–
C[C@]12CC[C@H]3[C@@H](CC=C4CC(=O)CC[C@@]43C)[C@@H]1CC[C@@H]2[C@@H](O)CC(O)(C(F)(F)F)C(F)(F)F	91%	3.4 µM	–	–	–	–	–	–	–	–	–	–	–	–	–	–
C[C@]12CC[C@H]3[C@@H](CC=C4C[C@@H](OCCO)CC[C@@]43C)[C@@H]1CC[C@@H]2[C@H](O)CC(O)(C(F)(F)F)C(F)(F)F	85%	7.7 µM	–	–	–	–	–	–	–	–	–	–	–	–	–	–
C[C@]12CC[C@H]3[C@@H](CC=C4C[C@@H](O)CC[C@@]43C)[C@@H]1CC[C@@H]2[C@@H](O)CC(O)(C(F)(F)F)C(F)(F)F	81%	3.4 µM	–	–	–	–	60.8%	83.3%	74.9%	91.9%	Active	360 nM	–	–	–	–
